# Laboratory results from ChEMBL document CHEMBL1134468 (J Med Chem, 2001).
# Where a SMILES comes first, the peptide text is derived from it. Bridges are numbered along the chain shown (N, C = ends). Roman numbers before positions name the chains, in order. [ ]: non-standard residue; d: D form. Dap = NC[C@H](N)C(=O)O
# Experiments:
# [1] = target: T1, Neuropeptide Y receptor type 5 (Homo sapiens, UniProt Q15761); assay: Agonist potency for the inhibition of Forskolin stimulated cAMP synthesis in cells expressing cloned Y5 receptors; type: functional
# T1 sequence (Q15761 whole entry): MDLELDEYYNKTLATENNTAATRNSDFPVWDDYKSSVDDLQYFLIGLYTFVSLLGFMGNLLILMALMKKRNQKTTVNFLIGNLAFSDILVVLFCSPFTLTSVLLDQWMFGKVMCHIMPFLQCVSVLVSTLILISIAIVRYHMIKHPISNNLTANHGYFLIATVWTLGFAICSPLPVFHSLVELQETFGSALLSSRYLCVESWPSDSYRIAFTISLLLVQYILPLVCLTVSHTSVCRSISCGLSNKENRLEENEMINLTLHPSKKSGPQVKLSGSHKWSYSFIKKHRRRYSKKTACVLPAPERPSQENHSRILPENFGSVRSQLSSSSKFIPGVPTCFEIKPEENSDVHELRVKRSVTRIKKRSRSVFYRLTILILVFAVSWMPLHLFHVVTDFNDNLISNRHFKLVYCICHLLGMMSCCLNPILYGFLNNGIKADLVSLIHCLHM
# [2] = target: T1, Neuropeptide Y receptor type 5; assay: Affinity for cloned Y5 receptor using [125I]PYY as radioligand
# [3] = target: T2, Neuropeptide Y receptor type 1 (Homo sapiens, UniProt P25929); assay: Affinity for cloned Y1 receptor using [125I]PYY as radioligand
# T2 sequence (P25929 whole entry): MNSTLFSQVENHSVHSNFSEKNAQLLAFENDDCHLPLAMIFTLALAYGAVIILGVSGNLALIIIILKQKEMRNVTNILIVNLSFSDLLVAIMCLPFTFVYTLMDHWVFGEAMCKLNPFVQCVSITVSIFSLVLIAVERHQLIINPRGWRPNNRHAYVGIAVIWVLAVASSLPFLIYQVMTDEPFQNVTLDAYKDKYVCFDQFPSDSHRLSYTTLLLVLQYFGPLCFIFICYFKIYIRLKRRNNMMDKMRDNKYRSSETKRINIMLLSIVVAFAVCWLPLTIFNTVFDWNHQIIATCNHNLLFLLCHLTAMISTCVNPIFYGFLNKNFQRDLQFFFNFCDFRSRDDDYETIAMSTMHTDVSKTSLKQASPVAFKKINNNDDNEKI
# [4] = target: T3, Neuropeptide Y receptor type 1 (Homo sapiens) (UniProt P25929); assay: Selectivity ratio of Y1/Y2/Y4/Y5; 1/790/3/1640
# T3 sequence (whole entry): T2 sequence (P25929 whole entry)
# [5] = target: T4, Neuropeptide Y receptor type 2 (Homo sapiens, UniProt P49146); assay: Agonist potency for the inhibition of Forskolin stimulated cAMP synthesis in cells expressing cloned Y2 receptors; type: functional
# T4 sequence (P49146 whole entry): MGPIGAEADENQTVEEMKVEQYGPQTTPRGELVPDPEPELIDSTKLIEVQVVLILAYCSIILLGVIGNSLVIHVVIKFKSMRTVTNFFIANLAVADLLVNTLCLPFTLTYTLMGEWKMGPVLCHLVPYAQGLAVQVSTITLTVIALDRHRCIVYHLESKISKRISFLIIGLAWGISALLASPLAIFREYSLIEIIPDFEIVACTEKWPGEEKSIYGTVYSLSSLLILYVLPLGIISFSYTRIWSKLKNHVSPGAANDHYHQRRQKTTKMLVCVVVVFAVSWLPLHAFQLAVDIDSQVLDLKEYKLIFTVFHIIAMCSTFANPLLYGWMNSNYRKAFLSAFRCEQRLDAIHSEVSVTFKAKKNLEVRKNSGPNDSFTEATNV
# [6] = target: T4, Neuropeptide Y receptor type 2; assay: Affinity for cloned Y2 receptor using [125I]PYY as radioligand
# [7] = target: T5, Neuropeptide Y receptor type 4 (Homo sapiens, UniProt P50391); assay: Agonist potency for the inhibition of Forskolin stimulated cAMP synthesis in cells expressing cloned Y4 receptors; type: functional
# Method in brief: (§1)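 Inhibition of forskolin-driven cAMP synthesis in cells expressing the Y4 receptor, with PP run as the reference control.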
# [8] = target: T5, Neuropeptide Y receptor type 4; assay: Affinity for cloned Y4 receptor using [125I]PP as radioligand
# [9] = target: T5, Neuropeptide Y receptor type 4; assay: Agonist potency for the inhibition of Forskolin stimulated cAMP synthesis in cells expressing cloned Y4 receptors(no effect at <20000 nM); type: functional; method in brief: as §1
# [10] = target: T1, Neuropeptide Y receptor type 5; assay: Agonist potency for the inhibition of Forskolin stimulated cAMP synthesis in cells expressing cloned Y5 receptors(no effect at <20000 nM); type: functional
# [11] = target: Neuropeptide Y receptor type 2 (Homo sapiens) (UniProt P49146); assay: Agonist potency for the inhibition of Forskolin stimulated cAMP synthesis in cells expressing cloned Y2 receptors; no effect means no agonist activity at <20 000 nM
# T5 sequence (P50391 whole entry): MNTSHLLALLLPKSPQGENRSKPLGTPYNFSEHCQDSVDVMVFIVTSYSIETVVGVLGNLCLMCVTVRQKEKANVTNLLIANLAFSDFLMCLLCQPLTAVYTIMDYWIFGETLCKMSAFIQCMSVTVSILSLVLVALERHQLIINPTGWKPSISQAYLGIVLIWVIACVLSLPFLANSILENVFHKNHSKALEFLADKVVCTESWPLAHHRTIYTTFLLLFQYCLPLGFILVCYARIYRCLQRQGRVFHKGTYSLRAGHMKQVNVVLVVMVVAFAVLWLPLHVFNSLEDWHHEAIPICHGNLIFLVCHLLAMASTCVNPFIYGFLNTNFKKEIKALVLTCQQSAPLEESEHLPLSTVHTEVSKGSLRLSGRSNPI
structure (smiles),measurement,setting,value
"CC[C@H](C)[C@H](N)C(=O)N[C@H]1CCC(=O)NC[C@@H](C(=O)N[C@@H](Cc2ccc(O)cc2)C(=O)N[C@@H](CCCN=C(N)N)C(=O)N[C@@H](CC(C)C)C(=O)N[C@@H](CCCN=C(N)N)C(=O)N[C@@H](Cc2ccc(O)cc2)C(N)=O)NC(=O)[C@@H]2CCCN2C(=O)[C@@H](NC(=O)[C@@H](N)[C@@H](C)CC)CCC(=O)NC[C@@H](C(=O)N[C@@H](Cc2ccc(O)cc2)C(=O)N[C@@H](CCCN=C(N)N)C(=O)N[C@@H](CC(C)C)C(=O)N[C@@H](CCCN=C(N)N)C(=O)N[C@@H](Cc2ccc(O)cc2)C(N)=O)NC(=O)[C@@H]2CCCN2C1=O (I: H-IEP[Dap]YRLRY-NH2 / II: H-IEP[Dap]YRLRY-NH2; amide I:2-II:4, I:4-II:2)",EC50,[1],2050 nM
same,Ki,[2],115 nM
same,Ki,[3],0.07 nM
same,Selectivity,[4],Y1/Y4/Y2/Y5
same,EC50,[5],983 nM
same,Ki,[6],55 nM
same,EC50,[7],2.5 nM
same,Ki,[8],0.26 nM
CC[C@H](C)[C@H](N)C(=O)N[C@H]1CCC(=O)NC[C@@H](C(=O)N[C@@H](Cc2ccc(O)cc2)C(=O)N[C@@H](CCCN=C(N)N)C(=O)N[C@@H](CC(C)C)C(=O)N[C@@H](CCCN=C(N)N)CN[C@@H](Cc2ccc(O)cc2)C(N)=O)NC(=O)[C@@H]2CCCN2C(=O)[C@@H](NC(=O)[C@@H](N)[C@@H](C)CC)CCC(=O)NC[C@@H](C(=O)N[C@@H](Cc2ccc(O)cc2)C(=O)N[C@@H](CCCN=C(N)N)C(=O)N[C@@H](CC(C)C)C(=O)N[C@@H](CCCN=C(N)N)CN[C@@H](Cc2ccc(O)cc2)C(N)=O)NC(=O)[C@@H]2CCCN2C1=O,EC50,[9],Not Active
same,EC50,[10],Not Active
same,EC50,[11],Not Active
